Experiments:
[1] = Inhibition of calf ALR2; design: species or system Bos taurus
In short: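 Partially purified ALR2 extracted from calf eye. D,L-glyceraldehyde was the substrate with NADPH as cofactor, and sulindac served as reference. IC50 values are given ± SEM from n = 3. Kinetics were also run with inhibitor at 20 µM, varying substrate or NADPH for Km and inhibition type.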

Rattus norvegicus [2] = organism: Rattus norvegicus; assay: Antidiabetic activity in albino rat diabetic model assessed as plasma glucose level measured after 7 hrs (reference value: 280 +/- 6.51 mg/dl); assay type: functional
Rattus norvegicus [3] = organism: Rattus norvegicus; assay: Antidiabetic activity in albino rat diabetic model assessed as plasma glucose level measured after 4 hrs (reference value: 291 +/- 6.40 mg/dl); assay type: functional
Rattus norvegicus [4] = organism: Rattus norvegicus; assay: Antidiabetic activity in albino rat diabetic model assessed as plasma glucose level measured after 5 hrs (reference value: 275 +/- 3.53 mg/dl); assay type: functional
Bos taurus = organism: Bos taurus; assay: Inhibition of calf ALR1 at 0.6 mM
In short: (§1)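 ALR1 (aldehyde reductase) partially purified from calf kidney. Values are IC50 ± SEM in µM, or percent inhibition at 0.6 mM. Valproic acid served as positive control to validate the assay.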

Rattus norvegicus [5] = organism: Rattus norvegicus; assay: Antidiabetic activity in albino rat diabetic model assessed as plasma glucose level measured after 2 hrs (reference value: 251 +/- 2.91 mg/dl); assay type: functional
Rattus norvegicus [6] = organism: Rattus norvegicus; assay: Antidiabetic activity in albino rat diabetic model assessed as plasma glucose level measured after 1 hr (reference value: 274 +/- 4.73 mg/dl); assay type: functional
Rattus norvegicus [7] = organism: Rattus norvegicus; assay: Antidiabetic activity in albino rat diabetic model assessed as plasma glucose level measured after 6 hrs (reference value: 285 +/- 8.66 mg/dl); assay type: functional
Rattus norvegicus [8] = organism: Rattus norvegicus; assay: Antidiabetic activity in albino rat diabetic model assessed as plasma glucose level measured after 3 hrs (reference value: 263 +/- 10.67 mg/dl); assay type: functional
[9] = Inhibition of calf ALR1; design: species or system Bos taurus; in short: as §1

**Q.** Which IC50 [1] does the source give for `CC1=C(CC(=O)O)c2cc(F)ccc2/C1=C\c1ccc([S+](C)[O-])cc1` (stereo unspecified) [SULINDAC] here?
**A.** 0.293 µM

**Q.** Which results are given for `O=C1NC2(CC3CCC2C3)C(=O)N1S(=O)(=O)c1ccc(Br)cc1` (stereo unspecified)?
**A.** Activity (Rattus norvegicus [2]): 245 mg/dL; Activity (Rattus norvegicus [3]): 353 mg/dL; IC50 [1]: 15.4 µM; Activity (Rattus norvegicus [4]): 352 mg/dL; inhibition (Bos taurus): 43.2%; Activity (Rattus norvegicus [5]): 273 mg/dL; Activity (Rattus norvegicus [6]): 289 mg/dL; Activity (Rattus norvegicus [7]): 337 mg/dL; Activity (Rattus norvegicus [8]): 357 mg/dL

**Q.** What does the source list for `O=C1NC2(CC3CCC2C3)C(=O)N1S(=O)(=O)c1ccc(Cl)cc1` (stereo unspecified)?
**A.** Activity (Rattus norvegicus [2]): 128 mg/dL; Activity (Rattus norvegicus [3]): 280 mg/dL; IC50 [9]: 61.1 µM; IC50 [1]: 5.59 µM; Activity (Rattus norvegicus [4]): 215 mg/dL; Activity (Rattus norvegicus [5]): 287 mg/dL; Activity (Rattus norvegicus [6]): 392 mg/dL; Activity (Rattus norvegicus [7]): 143 mg/dL; Activity (Rattus norvegicus [8]): 283 mg/dL

**Q.** Which results are given for `O=C1NC2(CC3CCC2C3)C(=O)N1S(=O)(=O)c1ccc([N+](=O)[O-])cc1` (stereo unspecified)?
**A.** Activity (Rattus norvegicus [2]): 542 mg/dL; Activity (Rattus norvegicus [3]): 421 mg/dL; IC50 [9]: 44.8 µM; IC50 [1]: 13.1 µM; Activity (Rattus norvegicus [4]): 349 mg/dL; Activity (Rattus norvegicus [5]): 429 mg/dL; Activity (Rattus norvegicus [6]): 399 mg/dL; Activity (Rattus norvegicus [7]): 502 mg/dL; Activity (Rattus norvegicus [8]): 482 mg/dL

**Q.** Which Activity (Rattus norvegicus [2]) does the source give for `Cc1ccc(S(=O)(=O)N2C(=O)NC3(CC4CCC3C4)C2=O)cc1` (stereo unspecified) here?
**A.** 114 mg/dL

**Q.** What about the Activity (Rattus norvegicus [3]) of the same compound?
**A.** 225 mg/dL

**Q.** And the IC50 [9]?
**A.** 117 µM

**Q.** What about the IC50 [1] of the same compound?
**A.** 1.8 µM

**Q.** And the Activity (Rattus norvegicus [4])?
**A.** 163 mg/dL

**Q.** And the Activity (Rattus norvegicus [5])?
**A.** 421 mg/dL

**Q.** And the Activity (Rattus norvegicus [6])?
**A.** 506 mg/dL

**Q.** And the Activity (Rattus norvegicus [7])?
**A.** 128 mg/dL

**Q.** And the Activity (Rattus norvegicus [8])?
**A.** 305 mg/dL

**Q.** What does the source list for `O=C1c2ccccc2C(=O)c2cc(S(=O)(=O)N3C(=O)NC4(CC5CCC4C5)C3=O)ccc21` (stereo unspecified)?
**A.** Activity (Rattus norvegicus [2]): 86 mg/dL; Activity (Rattus norvegicus [3]): 281 mg/dL; IC50 [1]: 4.5 µM; Activity (Rattus norvegicus [4]): 187 mg/dL; inhibition (Bos taurus): 41.6%; Activity (Rattus norvegicus [5]): 399 mg/dL; Activity (Rattus norvegicus [6]): 460 mg/dL; Activity (Rattus norvegicus [7]): 99 mg/dL; Activity (Rattus norvegicus [8]): 338 mg/dL

**Q.** Which Activity (Rattus norvegicus [2]) does the source give for `COc1ccc(Cl)cc1C(=O)NCCc1ccc(S(=O)(=O)NC(=O)NC2CCCCC2)cc1` [GLYBURIDE] here?
**A.** 150 mg/dL

**Q.** And the Activity (Rattus norvegicus [3])?
**A.** 239 mg/dL

**Q.** What about the Activity (Rattus norvegicus [4]) of the same compound?
**A.** 220 mg/dL

**Q.** And the Activity (Rattus norvegicus [5])?
**A.** 289 mg/dL

**Q.** What about the Activity (Rattus norvegicus [6]) of the same compound?
**A.** 350 mg/dL

**Q.** And the Activity (Rattus norvegicus [7])?
**A.** 170 mg/dL

**Q.** What about the Activity (Rattus norvegicus [8]) of the same compound?
**A.** 250 mg/dL

**Q.** With `COc1ccc(S(=O)(=O)N2C(=O)NC3(CC4CCC3C4)C2=O)cc1` (stereo unspecified) as the compound, how does the Activity (Rattus norvegicus [2]) read?
**A.** 620 mg/dL

**Q.** And the Activity (Rattus norvegicus [3])?
**A.** 570 mg/dL

**Q.** What about the IC50 [9] of the same compound?
**A.** 40.2 µM

**Q.** What about the IC50 [1] of the same compound?
**A.** 4.4 µM

**Q.** What about the Activity (Rattus norvegicus [4]) of the same compound?
**A.** 565 mg/dL

**Q.** And the Activity (Rattus norvegicus [5])?
**A.** 353 mg/dL

**Q.** What about the Activity (Rattus norvegicus [6]) of the same compound?
**A.** 413 mg/dL

**Q.** What about the Activity (Rattus norvegicus [7]) of the same compound?
**A.** 600 mg/dL

**Q.** And the Activity (Rattus norvegicus [8])?
**A.** 544 mg/dL

**Q.** With `O=C1NC2(CC3CCC2C3)C(=O)N1S(=O)(=O)c1ccc2ccccc2c1` (stereo unspecified) as the compound, how does the Activity (Rattus norvegicus [2]) read?
**A.** 430 mg/dL

**Q.** What about the Activity (Rattus norvegicus [3]) of the same compound?
**A.** 471 mg/dL

**Q.** What about the IC50 [1] of the same compound?
**A.** 3.8 µM

**Q.** What about the Activity (Rattus norvegicus [4]) of the same compound?
**A.** 401 mg/dL

**Q.** What about the inhibition (Bos taurus) of the same compound?
**A.** 36.8%

**Q.** And the Activity (Rattus norvegicus [5])?
**A.** 389 mg/dL

**Q.** What about the Activity (Rattus norvegicus [6]) of the same compound?
**A.** 210 mg/dL

**Q.** What about the Activity (Rattus norvegicus [7]) of the same compound?
**A.** 414 mg/dL

**Q.** And the Activity (Rattus norvegicus [8])?
**A.** 393 mg/dL
